Laboratory results reported in ChEMBL document CHEMBL1142242, “Indanylacetic acid derivatives carrying 4-thiazolyl-phenoxy tail groups, a new class of potent PPAR alpha/gamma/delta pan agonists: synthesis, structure-activity relationship, and in vivo efficacy” (J Med Chem, 2007).
Calls of active or inactive are those of the source. The calls are words filed in the database; no cut-off is given here.

Experiments:
[1] = target: T1, Peroxisome proliferator-activated receptor alpha (Homo sapiens, UniProt Q07869); test: Agonist activity at human PPAR alpha by FRET assay; assay type: functional
T1 sequence (Q07869 whole entry): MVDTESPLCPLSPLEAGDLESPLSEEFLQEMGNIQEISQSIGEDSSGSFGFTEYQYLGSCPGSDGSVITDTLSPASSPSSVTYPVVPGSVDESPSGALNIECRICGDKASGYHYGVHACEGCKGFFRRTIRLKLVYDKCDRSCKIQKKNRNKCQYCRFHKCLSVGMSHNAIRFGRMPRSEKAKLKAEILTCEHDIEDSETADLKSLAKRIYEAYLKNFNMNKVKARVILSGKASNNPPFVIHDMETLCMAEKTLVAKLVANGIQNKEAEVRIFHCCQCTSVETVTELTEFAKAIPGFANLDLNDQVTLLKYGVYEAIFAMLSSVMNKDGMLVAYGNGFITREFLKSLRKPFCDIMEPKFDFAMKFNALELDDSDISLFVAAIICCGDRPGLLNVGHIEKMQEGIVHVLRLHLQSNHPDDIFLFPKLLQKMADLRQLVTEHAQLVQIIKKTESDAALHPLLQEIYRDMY
Method in brief: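 Human PPARα ligand binding domain (GST-tagged) association with biotin-labeled co-activator CBP; Eu-labeled anti-GST antibody and streptavidin-APC; incubated 2 h at rt in buffer with or without compound; fluorescence read at 615 or 655 nm emission, 340 nm excitation.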

[2] = target: T2, Peroxisome proliferator-activated receptor gamma (Mus musculus, UniProt P37238); test: Agonist activity at PPAR gamma in mouse 3T3L1 cells assessed as increase in insulin receptor by IRBA; assay type: functional, cell-based, 3T3-L1
T2 sequence (P37238 whole entry): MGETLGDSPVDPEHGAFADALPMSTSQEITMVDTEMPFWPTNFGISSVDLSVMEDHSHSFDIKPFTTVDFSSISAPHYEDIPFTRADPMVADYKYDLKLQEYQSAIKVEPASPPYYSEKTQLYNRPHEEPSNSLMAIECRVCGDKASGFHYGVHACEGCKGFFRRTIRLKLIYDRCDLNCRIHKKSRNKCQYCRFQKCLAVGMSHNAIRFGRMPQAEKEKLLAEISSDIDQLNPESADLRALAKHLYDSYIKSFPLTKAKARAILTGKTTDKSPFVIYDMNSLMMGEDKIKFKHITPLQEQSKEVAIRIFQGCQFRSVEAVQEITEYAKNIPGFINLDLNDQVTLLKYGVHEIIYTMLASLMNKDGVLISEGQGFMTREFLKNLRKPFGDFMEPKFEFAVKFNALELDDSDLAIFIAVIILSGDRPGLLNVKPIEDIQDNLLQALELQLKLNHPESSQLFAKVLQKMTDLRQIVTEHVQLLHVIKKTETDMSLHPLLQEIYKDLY

[3] = target: T3, Peroxisome proliferator-activated receptor delta (Homo sapiens, UniProt Q03181); test: Agonist activity at human PPAR delta by FRET assay; assay type: functional
T3 sequence (Q03181 whole entry): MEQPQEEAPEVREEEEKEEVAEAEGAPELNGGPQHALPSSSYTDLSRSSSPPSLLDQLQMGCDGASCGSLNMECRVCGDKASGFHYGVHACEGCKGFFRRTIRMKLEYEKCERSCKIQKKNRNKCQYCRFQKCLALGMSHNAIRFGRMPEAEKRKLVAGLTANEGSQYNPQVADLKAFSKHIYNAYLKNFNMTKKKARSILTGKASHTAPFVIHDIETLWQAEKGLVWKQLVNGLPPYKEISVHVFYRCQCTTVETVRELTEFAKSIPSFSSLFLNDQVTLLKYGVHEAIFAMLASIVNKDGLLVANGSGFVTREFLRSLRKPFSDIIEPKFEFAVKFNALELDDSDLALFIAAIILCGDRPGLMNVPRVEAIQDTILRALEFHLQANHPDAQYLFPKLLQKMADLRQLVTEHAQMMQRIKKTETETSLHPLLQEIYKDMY

Mus musculus [4] = test: Reduction of plasma triglyceride level in male human apoA1 transgenic mouse at 10 mg/kg; assay type: functional, organism-based; design: dose 10 mg/kg
Method in brief: (§1)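 hApoA1 transgenic mice, 6 weeks old at purchase, grouped by equal baseline plasma triglyceride; oral dosing once daily for 7 days in 0.5% methylcellulose in water; bled ~24 h after last dose; plasma triglyceride and HDLc by autoanalyzer; mean ± SEM, 6-8 mice.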

Mus musculus [5] = test: Increase of plasma HDLc level in female human apoA1 transgenic mouse at 10 mg/kg; assay type: functional, organism-based; design: dose 10 mg/kg; method in brief: as §1
Mus musculus [6] = test: Increase of plasma HDLc level in male human apoA1 transgenic mouse at 10 mg/kg; assay type: functional, organism-based; design: dose 10 mg/kg; method in brief: as §1

| Structure (SMILES) | EC50 [1] | EC50 [2] | EC50 [3] | Activity (Mus musculus [4]) | Activity (Mus musculus [5]) | Activity (Mus musculus [6]) |
| --- | --- | --- | --- | --- | --- | --- |
| Cc1noc2c(C)c(OCCCOc3ccc4c(c3)CC[C@H]4CC(=O)O)ccc12 | > 10000 nM | 290 nM | 8.1 nM | – | – | – |
| CCOc1ccc(OCCCOc2ccc3c(c2)CC[C@H]3CC(=O)O)cc1 | > 10000 nM | 940 nM | 6.6 nM | – | – | – |
| Cc1cc(SCc2sc(-c3ccc(C(F)(F)F)cc3)nc2C)ccc1OCC(=O)O | – | – | – | Dose-dependent effect | Active | Dose-dependent effect |
| Cc1nc(-c2ccc(OCCCOc3ccc4c(c3)CC[C@H]4CC(=O)O)cc2)sc1C(=O)O | 10000 nM | 312 nM | 218 nM | – | – | – |
| CCCc1cc(-c2nc(C(F)(F)F)cs2)ccc1OCCCOc1ccc2c(c1)CC[C@H]2CC(=O)O | 197 nM | 55 nM | 3.3 nM | – | – | – |
| COc1cc(-c2nc(OC(C)C)cs2)ccc1OCCCOc1ccc2c(c1)CC[C@H]2CC(=O)O | 180 nM | 44 nM | 3 nM | – | – | – |
| COc1cc(C)ccc1OCCCOc1ccc2c(c1)CC[C@H]2CC(=O)O | > 10000 nM | 1670 nM | 7.5 nM | – | – | – |
| Cc1ccc(OCCCOc2ccc3c(c2)CC[C@H]3CC(=O)O)c(C)c1 | 9360 nM | 2180 nM | 4.6 nM | – | – | – |
| CCCc1c(OCCCOc2ccc3c(c2)CC[C@H]3CC(=O)O)ccc2[nH]ccc12 | > 10000 nM | 460 nM | 6.2 nM | – | – | – |
| CCCc1cc(-c2nc(OCC)cs2)ccc1OCCCOc1ccc2c(c1)CC[C@H]2CC(=O)O | 105 nM | 41 nM | 2 nM | – | – | – |
| CCc1csc(-c2ccc(OCCCOc3ccc4c(c3)CC[C@H]4CC(=O)O)c(OC)c2)n1 | 254 nM | 65 nM | 2.5 nM | – | – | – |
| CCCc1cc(-c2nc(C)c(C(=O)O)s2)ccc1OCCCOc1ccc2c(c1)CC[C@H]2CC(=O)O | 1690 nM | 238 nM | 46 nM | – | – | – |
| O=C(O)C[C@@H]1CCc2cc(OCCCOc3ccc(-c4cccnc4)cc3)ccc21 | 1690 nM | 550 nM | 2.3 nM | – | – | – |
| CCOc1csc(-c2ccc(OCCCOc3ccc4c(c3)CC[C@H]4CC(=O)O)cc2)n1 | 100 nM | 753 nM | 1.2 nM | – | – | – |
| COc1cc(-c2nc3c(s2)CCCO3)ccc1OCCCOc1ccc2c(c1)CC[C@H]2CC(=O)O | 328 nM | 181 nM | 1.3 nM | – | – | – |
| CCCc1cc(-c2nc3c(s2)CCC3)ccc1OCCCOc1ccc2c(c1)CC[C@H]2CC(=O)O | 328 nM | 94 nM | 3.5 nM | – | – | – |
| Cc1c(OCCCOc2ccc3c(c2)CC[C@H]3CC(=O)O)ccc2[nH]ccc12 | > 10000 nM | 6850 nM | 286 nM | – | – | – |

| Structure (SMILES) | EC50 [1] | EC50 [2] | EC50 [3] | Activity (Mus musculus [4]) | Activity (Mus musculus [5]) | Activity (Mus musculus [6]) |
| --- | --- | --- | --- | --- | --- | --- |
| CCCc1cc(-c2nc(C(C)(C)C)cs2)ccc1OCCCOc1ccc2c(c1)CC[C@H]2CC(=O)O | 87 nM | 18 nM | 11 nM | – | – | – |
| CCCc1c(OCCCOc2ccc3c(c2)CC[C@H]3CC(=O)O)ccc2c1ccn2C | > 10000 nM | > 10000 nM | 29 nM | – | – | – |
| COc1csc(-c2ccc(OCCCOc3ccc4c(c3)CC[C@H]4CC(=O)O)cc2)n1 | 5800 nM | 300 nM | 1.3 nM | – | – | – |
| CCOc1csc(-c2ccc(OCCCOc3ccc4c(c3)CC[C@H]4CC(=O)O)c(OC)c2)n1 | 1350 nM | 920 nM | 3.4 nM | – | – | – |
| CC(=O)c1sc(-c2ccc(OCCCOc3ccc4c(c3)CC[C@H]4CC(=O)O)cc2)nc1C | 2530 nM | 480 nM | 6.9 nM | – | – | – |
| Cc1nc(-c2ccc(OCCCOc3ccc4c(c3)CC[C@H]4CC(=O)O)cc2)sc1C | 1250 nM | 280 nM | 2.9 nM | – | – | – |
| COc1cc(-c2nc(C)cs2)ccc1OCCCOc1ccc2c(c1)CC[C@H]2CC(=O)O | 268 nM | 960 nM | 2.7 nM | – | – | – |
| CCc1csc(-c2ccc(OCCCOc3ccc4c(c3)CC[C@H]4CC(=O)O)cc2)n1 | 1280 nM | 874 nM | 4.4 nM | – | – | – |
| CCCc1cc(-c2nc(C)c(C(C)=O)s2)ccc1OCCCOc1ccc2c(c1)CC[C@H]2CC(=O)O | 175 nM | 17 nM | 18 nM | – | – | – |
| COc1cc(-c2nc(C)c(C(=O)O)s2)ccc1OCCCOc1ccc2c(c1)CC[C@H]2CC(=O)O | 10000 nM | 1000 nM | 28 nM | – | – | – |
| COc1ncc(-c2ccc(OCCCOc3ccc4c(c3)CC[C@H]4CC(=O)O)cc2)c(OC)n1 | > 10000 nM | 300 nM | 5.6 nM | – | – | – |
| O=C(O)C[C@@H]1CCc2cc(OCCCOc3ccc(-c4ccc5cc[nH]c5c4)cc3)ccc21 | 6600 nM | 740 nM | 1.5 nM | – | – | – |
| O=C(O)C[C@@H]1CCc2cc(OCCCOc3ccc(-c4nc5c(s4)CCC5)cc3)ccc21 | 112 nM | 1200 nM | 1.3 nM | – | – | – |
| O=C(O)C[C@@H]1CCc2cc(OCCCOc3ccc(-n4cnnc4)cc3Cl)ccc21 | 6850 nM | 8700 nM | 2230 nM | – | – | – |
| COc1cc(C#N)ccc1OCCCOc1ccc2c(c1)CC[C@H]2CC(=O)O | 7500 nM | 700 nM | 14 nM | – | – | – |
| CCCc1c(OCCCOc2ccc3c(c2)CC[C@H]3CC(=O)O)ccc2c(C)noc12 | > 10000 nM | 173 nM | 2.1 nM | – | – | – |
| COc1ccc(OCCCOc2ccc3c(c2)CC[C@H]3CC(=O)O)cc1 | > 10000 nM | 3000 nM | 6.7 nM | – | – | – |
